Laboratory results from ChEMBL document CHEMBL1125518, “Sulfonylureas: a new class of cancer chemotherapeutic agents” (1992).

What was measured:
Format in all cases: functional
6C3HED [1] = test: Inhibition of tumor growth of 6C3HED lymphosarcoma tumor cell line in mice at a dose of 300 mg/kg given orally (daily x 8); settings: Mus musculus, route oral
Procedure, shortened: (§1)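 C3H mice received subcutaneous 1-2 mm 6C3HED lymphosarcoma fragments, which grew for 1 day before treatment. The agent was suspended in 2.5% emulphor and given by oral gavage once daily on days 2-9. On day 10, intact tumors were measured by calipers to estimate tumor weight. Percent inhibition was taken from treated versus untreated control tumor weights, mostly with 10 mice per group.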

6C3HED [2] = test: Inhibition of tumor growth of 6C3HED lymphosarcoma tumor cell line in mice at a dose of 150 mg/kg given orally(daily x 8); settings: Mus musculus, po; procedure, shortened: as §1
6C3HED [3] = test: Inhibition of tumor growth of 6C3HED lymphosarcoma tumor cell line in mice at a dose of 200 mg/kg given orally(daily x 8); settings: Mus musculus, po; procedure, shortened: as §1
Mus musculus = test: Lethal dose against C3H mouse with subcutaneously implanted 6C3HED lymphosarcoma; settings: sc
Procedure, shortened: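 C3H mice bearing subcutaneously implanted 6C3HED lymphosarcoma fragments (1-2 mm), grown 1 day before treatment. Compound suspended in 2.5% emulphor and given po by gavage daily × 8 (days 2-9). Deaths from drug toxicity were recorded to give the lethal dose.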

CX-1 = test: Inhibition of tumor growth of CX-1 cell line at 600 mg/kg; settings: Homo sapiens

Structure (SMILES)	inhibition in vivo at 300 mg/kg (6C3HED [1]) [%]	inhibition in vivo at 150 mg/kg (6C3HED [2]) [%]	inhibition in vivo at 200 mg/kg (6C3HED [3]) [%]	LD50 (Mus musculus) [mg/kg]	inhibition in vivo at 600 mg/kg (CX-1) [%]
CCc1ccsc1S(=O)(=O)NC(=O)Nc1ccc(Cl)cc1	25	21	–	–	–
CSc1ccc(S(=O)(=O)NC(=O)Nc2ccc(Cl)cc2)s1	62	29	–	–	–
Cc1ccc(S(=O)(=O)NC(=O)Nc2ccc(Cl)c(Cl)c2)s1	61	24	–	–	–
CCc1ccc(S(=O)(=O)NC(=O)Nc2ccc(Cl)cc2)s1	89	57	–	–	–
COc1csc(S(=O)(=O)NC(=O)Nc2ccc(Cl)cc2)c1	69	36	–	–	–
Cc1cc(S(=O)(=O)NC(=O)Nc2ccc(Cl)cc2)sc1C	73	42	–	–	–
CCc1csc(S(=O)(=O)NC(=O)Nc2ccc(Cl)cc2)c1	93	55	–	–	–
O=C(Nc1ccc(Cl)cc1)NS(=O)(=O)c1scc2c1CCCC2	15	0	–	–	–
CC(C)c1ccc(S(=O)(=O)NC(=O)Nc2ccc(Cl)cc2)s1	63	42	–	–	–
CCOc1ccc(S(=O)(=O)NC(=O)Nc2ccc(Cl)cc2)s1	96	69	–	–	–
CCCc1ccc(S(=O)(=O)NC(=O)Nc2ccc(Cl)cc2)s1	39	38	–	–	–
CC(C)(C)c1ccc(S(=O)(=O)NC(=O)Nc2ccc(Cl)cc2)s1	10	7	–	–	–
O=C(Nc1ccc(Cl)c(Cl)c1)NS(=O)(=O)c1cc2c(s1)CCCC2	–	–	44	–	–
COc1ccc(S(=O)(=O)NC(=O)Nc2ccc(Cl)cc2)s1	100	93	–	450	62
O=C(Nc1ccc(Cl)cc1)NS(=O)(=O)c1cc2c(s1)CCC2	16	16	–	–	–
Cc1ccsc1S(=O)(=O)NC(=O)Nc1ccc(Cl)cc1	62	17	–	–	–
CCc1ccc(S(=O)(=O)NC(=O)Nc2ccc(Cl)cc2)o1	80	57	–	–	–
O=C(Nc1ccc(Cl)cc1)NS(=O)(=O)c1cc(Br)c(Br)s1	52	25	–	–	–
CCc1ccc(S(=O)(=O)NC(=O)Nc2ccc(Cl)cc2)[nH]1	56	–	–	–	–
O=C(Nc1ccc(Cl)cc1)NS(=O)(=O)c1cccs1	66	16	–	–	–
O=C(Nc1ccc(Cl)cc1)NS(=O)(=O)c1scc2c1CCC2	51	36	–	–	–
CCc1sc(S(=O)(=O)NC(=O)Nc2ccc(Cl)cc2)cc1C	58	26	–	–	–
O=C(Nc1ccc(Cl)cc1)NS(=O)(=O)c1ccc(Cl)s1	89	58	–	–	–
CCCOc1ccc(S(=O)(=O)NC(=O)Nc2ccc(Cl)cc2)s1	63	44	–	–	–
